In ChEMBL document CHEMBL1132240, “Design and synthesis of modified quinolones as antitumoral acridones” (J Med Chem, 1999):

What was measured:
[1] = system: P388; assay: Cytotoxic activity Murine Lymphocytic Leukemia P388 Concentration of agent required to reduce cell viability by 90%; type: functional; conditions: Mus musculus
Outline: (§1)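 Modified MTT assay. Cells seeded per well with graded drug: CHO 2.5 × 10^3, B16 5 × 10^3, P388 and LLC 10^4, HL-60 and LoVo 5 × 10^4. After 68 h, MTT (2.5 mg/mL) added for 4 h at 37 °C. Formazan dissolved in DMSO and A550 read. Inhibition taken as fractional A550 decrease vs control. IC50/IC90 from Chou's median-effect equation.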

[2] = system: LoVo; assay: Cytotoxic activity against solid tumor, LoVo, (human colon adenocarcinoma) Concentration of agent required to reduce cell viability by 90%; type: functional; outline: as §1
[3] = system: B16; assay: Cytotoxic activity against solid tumor, B16 (murine melanoma) Concentration of agent required to reduce cell viability by 90%; Not observed; type: functional, cell-based; conditions: Mus musculus; outline: as §1
[4] = system: CHO; assay: Cytotoxic activity against solid tumor, CHO (Chinese hamster ovaric carcinoma) Concentration of agent required to reduce cell viability by 90%; Not observed; type: functional, cell-based; conditions: Cricetulus griseus; outline: as §1
[5] = Ratio of antilog(mean log IC90 in bone marrow sample) and antolog(mean log IC90) in HL-60); type: functional
Outline: (§2)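 Second-stage assay on HL-60 (5 × 10^4/well) and soybean-agglutinin-negative mononuclear marrow cells (5 × 10^5/well) from six healthy donors. Four wells per concentration, 48 h at 37 °C, then [125I]iododeoxyuridine plus fluorodeoxyuridine for 18 h. Inhibition from fractional uptake decrease; IC50/IC90 by median-effect equation. Ranges are antilog(mean log ± 2SD); ratios use mean antilogs.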

[6] = species on record: Homo sapiens; assay: Relative cytotoxicity against Human bone marrow samples; Value is in range, activity expressed as IC90; type: functional; outline: as §2
[7] = Ratio of antilog(mean log IC50 in bone marrow sample) and antolog(mean log IC90) in HL-60); type: functional; outline: as §2
[8] = system: HL-60; assay: Relative cytotoxicity against Human promyelocytic Leukemia(HL-60) cells; Value is in range, activity expressed as IC50; type: functional, cell-based; outline: as §2
[9] = system: LoVo; assay: Cytotoxic activity against solid tumor, LoVo, (human colon adenocarcinoma) Concentration of agent required to reduce cell viability by 50%; type: functional, cell-based; outline: as §1
[10] = system: HL-60; assay: Cytotoxic activity against Human promyelocytic Leukemia HL-60 Concentration of agent required to reduce cell viability by 90%; type: functional; outline: as §1
[11] = species on record: Homo sapiens; assay: Relative cytotoxicity against Human bone marrow samples; Value is in range, activity expressed as IC50; type: functional; outline: as §2
[12] = system: P388; assay: Cytotoxic activity against Murine Lymphocytic Leukemia P388 Concentration of agent required to reduce cell viability by 50%; type: functional, cell-based; conditions: Mus musculus; outline: as §1
[13] = system: Lewis lung carcinoma cell line; assay: Cytotoxic activity against solid tumor LLC(Lewis lung carcinoma), concentration of agent required to reduce cell viability by 50%; type: functional, cell-based; conditions: Mus musculus; outline: as §1
[14] = system: B16; assay: Cytotoxic activity against solid tumor, B16 (murine melanoma) Concentration of agent required to reduce cell viability by 50%; type: functional, cell-based; conditions: Mus musculus; outline: as §1
[15] = system: CHO; assay: Cytotoxic activity against solid tumor, CHO (Chinese hamster ovaric carcinoma) Concentration of agent required to reduce cell viability by 50%; type: functional, cell-based; conditions: Cricetulus griseus; outline: as §1
[16] = system: Lewis lung carcinoma cell line; assay: Cytotoxic activity against solid tumor LLC(Lewis lung carcinoma), concentration of agent required to reduce cell viability by 90%; not observed; type: functional, cell-based; conditions: Mus musculus; outline: as §1
[17] = system: HL-60; assay: Cytotoxic activity against Human promyelocytic Leukemia HL-60 Concentration of agent required to reduce cell viability by 50%; type: functional, cell-based; outline: as §1
[18] = system: HL-60; assay: Relative cytotoxicity against Human promyelocytic Leukemia(HL-60) cells; Value is in range, activity expressed as IC90; type: functional; outline: as §2
[19] = Ratio of antilog(mean log IC50 in bone marrow sample) and antolog(mean log IC50) in HL-60); type: functional; outline: as §2
[20] = system: LoVo; assay: Cytotoxic activity against solid tumor, LoVo, (human colon adenocarcinoma) concentration of agent required to reduce cell viability by 50%; type: functional, cell-based; outline: as §1
[21] = system: CHO; assay: Cytotoxic activity against solid tumor, CHO (Chinese hamster ovaric carcinoma) concentration of agent required to reduce cell viability by 50%; type: functional, cell-based; conditions: Cricetulus griseus; outline: as §1
[22] = Ratio of cytotoxicity of compound towards bone marrow sample and to that of HL-60 was determined as IC50BM/IC90HL; type: functional; outline: as §2
[23] = system: HL-60; assay: Cytotoxic activity against human promyelocytic leukemia HL-60 concentration of agent required to reduce cell viability by 90%; type: functional; outline: as §1
[24] = system: P388; assay: In vivo antitumor activity against Murine P388 Leukemia at 60 mg/kg dose;(Median survival time of treated mice)/(median survival time of controls) x100; type: functional, Mus musculus
Outline: (§3)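 Female BD2F1 mice (8 weeks, 20-22 g), eight per group, given 10^5 P388 cells ip on day 0. From 24 h later, drug was given ip once daily for 9 days as a micronized suspension in 0.5% carboxymethylcellulose. Deaths were recorded daily over a 33-day study. %T/C = median survival time of treated / median survival time of controls × 100; >125 taken as significant.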

[25] = system: HL-60; assay: (§4) Relative cytotoxicity against human promyelocytic leukemia(HL-60) cells; type: functional, cell-based; outline: as §2
[26] = system: LoVo; assay: Cytotoxic activity against solid tumor, LoVo, (human colon adenocarcinoma) concentration of agent required to reduce cell viability by 90%; type: functional; outline: as §1
[27] = system: B16; assay: Cytotoxic activity against solid tumor, B16 (murine melanoma) concentration of agent required to reduce cell viability by 50%; type: functional, cell-based; conditions: Mus musculus; outline: as §1
[28] = system: B16; assay: Cytotoxic activity against solid tumor, B16 (murine melanoma) concentration of agent required to reduce cell viability by 90%; type: functional; conditions: Mus musculus; outline: as §1
[29] = system: P388; assay: Cytotoxic activity against murine lymphocytic leukemia P388 concentration of agent required to reduce cell viability by 50%; type: functional, cell-based; conditions: Mus musculus; outline: as §1
[30] = system: P388; assay: In vivo antitumor activity against Murine P388 Leukemia at 20 mg/kg dose;(Median survival time of treated mice)/(median survival time of controls) x100; type: functional, Mus musculus; outline: as §3
[31] = system: HL-60; assay: as §4; type: functional; outline: as §2
[32] = species on record: Homo sapiens; assay: Relative cytotoxicity against human bone marrow samples; type: functional; outline: as §2
[33] = system: CHO; assay: Cytotoxic activity against solid tumor, CHO (Chinese hamster ovaric carcinoma) concentration of agent required to reduce cell viability by 90%; type: functional; conditions: Cricetulus griseus; outline: as §1
[34] = Ratio of cytotoxicity of compound towards bone marrow sample and to that of HL-60 was determined as IC50BM/IC50HL; type: functional; outline: as §2
[35] = system: P388; assay: Cytotoxic activity against murine lymphocytic leukemia P388 concentration of agent required to reduce cell viability by 90%; type: functional; conditions: Mus musculus; outline: as §1
[36] = system: P388; assay: In vivo antitumor activity against Murine P388 Leukemia at 6.67 mg/kg dose;(Median survival time of treated mice)/(median survival time of controls) x100; type: functional, Mus musculus; outline: as §3
[37] = system: HL-60; assay: Cytotoxic activity against human promyelocytic leukemia HL-60 concentration of agent required to reduce cell viability by 50%; type: functional, cell-based; outline: as §1
[38] = system: Lewis lung carcinoma cell line; assay: Cytotoxic activity against solid tumor LLC(Lewis lung carcinoma), concentration of agent required to reduce cell viability by 90%; type: functional; conditions: Mus musculus; outline: as §1
[39] = Ratio of cytotoxicity of compound towards bone marrow sample and to that of HL-60 was determined as IC90BM/IC90HL; type: functional; outline: as §2
[40] = system: bone marrow cells (human); assay: Relative cytotoxicity against Human bone marrow samples; Value is in range, activity expressed as IC90
[41] = system: bone marrow cells (human); assay: Relative cytotoxicity against Human bone marrow samples; Value is in range, activity expressed as IC50
[42] = system: P388; assay: In vivo antitumor activity against Murine P388 Leukemia at 25 mg/kg dose;(Median survival time of treated mice)/(median survival time of controls) x100; type: functional, Mus musculus; outline: as §3
[43] = system: P388; assay: In vivo antitumor activity against Murine P388 Leukemia at 100 mg/kg dose;(Median survival time of treated mice)/(median survival time of controls) x100; type: functional, Mus musculus; outline: as §3
[44] = system: P388; assay: In vivo antitumor activity against Murine P388 Leukemia at 75 mg/kg dose;(Median survival time of treated mice)/(median survival time of controls) x100; type: functional, Mus musculus; outline: as §3
[45] = system: P388; assay: In vivo antitumor activity against Murine P388 Leukemia at 50 mg/kg dose;(Median survival time of treated mice)/(median survival time of controls) x100; type: functional, Mus musculus; outline: as §3
[46] = system: CHO; assay: Cytotoxic activity against solid tumor, CHO (Chinese hamster ovaric carcinoma) Concentration of agent required to reduce cell viability by 90%; type: functional; conditions: Cricetulus griseus; outline: as §1
[47] = system: B16; assay: Cytotoxic activity against solid tumor, B16 (murine melanoma) Concentration of agent required to reduce cell viability by 90%; type: functional; conditions: Mus musculus; outline: as §1

SMILES	IC90 [1]	IC90 [2]	Ratio [5]	IC90 [6]	Ratio [7]	IC50 [8]	IC50 [9]	IC90 [10]	IC50 [11]	IC50 [12]	IC50 [13]	IC50 [14]	IC50 [15]	IC50 [17]	IC90 [18]	Ratio [19]	IC50 [20]	IC50 [21]	Ratio [22]	IC90 [38]	other results
CCN(CC)CCn1c2cc(N3CCC(O)CC3)c(N)cc2c(=O)c2c(O)cc(O)cc21	1.6 µM	> 32 µM	1.1	0.672 µM	0.3	0.51 µM	> 32 µM	3.6 µM	0.168 µM	0.62 µM	8.7 µM	1.7 µM	23 µM	2.2 µM	0.657 µM	0.4					IC90 [3]: Not observed; IC90 [4]: Not observed; IC90 [16]: Not observed
CCN(CC)CCn1c2cc(Cl)c(N)cc2c(=O)c2c(O)cc(OC)cc21											5 µM						1.5 µM	1.1 µM	0.8	11 µM	IC90 [23]: 8.4 µM; T/C [24]: 100%; IC50 [25]: 1.86 µM; IC90 [26]: 6.3 µM; IC50 [27]: 1.6 µM; IC90 [28]: 4 µM; IC50 [29]: 3.8 µM; T/C [30]: 97%; IC90 [31]: 2.93 µM; IC50 [32]: 3.26 µM; IC90 [32]: 14.8 µM; IC90 [33]: 5.9 µM; Ratio [34]: 1.2; IC90 [35]: 8 µM; T/C [36]: 83%; IC50 [37]: 4.2 µM; Ratio [39]: 4.1
O=C1c2c(O)ccc(O)c2C(=O)c2c(NCCNCCO)ccc(NCCNCCO)c21 [MITOXANTRONE]			11.6		2.1	3.35 µM									8.03 µM	4.8					IC90 [40]: 38.7 µM; IC50 [41]: 27.6 µM
CCN(CC)CCn1c2cc(Cl)c(N)cc2c(=O)c2c(O)cc(O)cc21	3.5 µM	14 µM	0.7	6.46 µM	0.2	3.61 µM	5.4 µM	10 µM	1.52 µM	1.4 µM	3.6 µM	1 µM	1.5 µM	3.9 µM	5.74 µM	0.3				11 µM	T/C [42]: 105%; T/C [43]: 111%; T/C [44]: 110%; T/C [45]: 109%; IC90 [46]: 6.3 µM; IC90 [47]: 5.9 µM
COc1cc([C@@H]2c3cc4c(cc3[C@@H](O[C@@H]3O[C@@H]5CO[C@@H](C)O[C@H]5[C@H](O)[C@H]3O)[C@H]3COC(=O)[C@H]23)OCO4)cc(OC)c1O [ETOPOSIDE]											1.1 µM						2.3 µM	0.35 µM	0.9	4.5 µM	IC90 [23]: 3.1 µM; IC50 [25]: 0.367 µM; IC90 [26]: 44 µM; IC50 [27]: 0.32 µM; IC90 [28]: 1.9 µM; IC50 [29]: 0.24 µM; IC90 [31]: 0.73 µM; IC50 [32]: 0.99 µM; IC90 [32]: 7.02 µM; IC90 [33]: 7.7 µM; Ratio [34]: 1.8; IC90 [35]: 0.63 µM; IC50 [37]: 1.2 µM; Ratio [39]: 5.6
